Assay results: ChEMBL document CHEMBL1782044, “Aspartic vinyl sulfones: inhibitors of a caspase-3-dependent pathway” (Eur J Med Chem, 2011)
The source made the active and inactive calls. The rule behind the calls is not given here.

These molecules were tested on Saccharomyces cerevisiae (assay: Growth stimulation in Saccharomyces cerevisiae CG379 transformed with empty vector at 5 to 50 uM after 2 days). Details: in vivo, 48 h.
Format: organism-based

SMILES | Activity [%]
CC(=O)N[C@@H](CC(=O)O)C(=O)N[C@@H](CCC(=O)O)C(=O)N[C@H](C(=O)N[C@@H](CC(=O)O)C(=O)CCl)C(C)C | 1.7

Each molecule was assayed against T1, Caspase-3 (Homo sapiens) (UniProt P42574) (assay: Inhibition of human recombinant caspase-3 assessed as fluorescent 7-amido-4-methylcoumarin release using Ac-DEVD-AMC as peptide substrate at <200 uM by fluorometric assay). Details: not given.
T1 sequence (whole entry): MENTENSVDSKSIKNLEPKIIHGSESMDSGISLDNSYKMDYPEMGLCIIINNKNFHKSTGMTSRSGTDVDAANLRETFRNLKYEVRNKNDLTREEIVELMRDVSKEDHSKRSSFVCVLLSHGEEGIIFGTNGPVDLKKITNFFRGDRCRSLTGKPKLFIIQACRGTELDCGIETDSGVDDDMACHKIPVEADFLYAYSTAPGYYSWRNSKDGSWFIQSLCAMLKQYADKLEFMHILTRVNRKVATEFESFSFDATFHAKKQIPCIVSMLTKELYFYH
Outline: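 Recombinant human caspase-3 (stock 10 U/ml in assay buffer) mixed with inhibitor at various concentrations. Reaction started with AMC substrate at 200 (final). Buffer was 20 mM HEPES, 2 mM EDTA, 0.1% CHAPS, 5 mM DTT, pH 7.4. AMC release followed continuously at 37 °C by fluorescence, excitation 360 nm and emission 460 nm. IC50 determined.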

SMILES | inhibition
CC(C)[C@H](NC(=O)OCC1c2ccccc2-c2ccccc21)C(=O)N[C@H](C(=O)N[C@H](/C=C/S(=O)(=O)c1ccccc1)CC(=O)O)C(C)C | inactive
C[C@H](NC(=O)OCc1ccccc1)C(=O)N[C@H](/C=C/S(=O)(=O)c1ccccc1)CC(=O)O | inactive
C[C@H](NC(=O)OCC1c2ccccc2-c2ccccc21)C(=O)N[C@H](/C=C/S(C)(=O)=O)CC(=O)O | inactive
CC(C)[C@H](NC(=O)OCC1c2ccccc2-c2ccccc21)C(=O)N[C@H](C(=O)N[C@H](/C=C/S(C)(=O)=O)CC(=O)O)C(C)C | inactive
CC[C@H](C)[C@H](NC(=O)OCC1c2ccccc2-c2ccccc21)C(=O)N[C@H](/C=C/S(C)(=O)=O)CC(=O)O | inactive
C[C@H](NC(=O)OCc1ccccc1)C(=O)N[C@H](/C=C/S(C)(=O)=O)CC(=O)O | inactive
CC[C@H](C)[C@H](NC(=O)OCC1c2ccccc2-c2ccccc21)C(=O)N[C@H](/C=C/S(=O)(=O)c1ccccc1)CC(=O)O | inactive
C[C@H](NC(=O)OCC1c2ccccc2-c2ccccc21)C(=O)N[C@H](/C=C/S(=O)(=O)c1ccccc1)CC(=O)O | inactive

What follows are molecules tested on Saccharomyces cerevisiae (assay: Growth stimulation in Saccharomyces cerevisiae CG379 transformed with empty vector at 5 to 100 uM after 2 days). Details: in vivo, 48 h.
Format: organism-based

SMILES | Activity [%]
CC[C@H](C)[C@H](NC(=O)OCc1ccccc1)C(=O)N[C@H](/C=C/S(=O)(=O)c1ccccc1)CC(=O)O | 1.9
CC(C)[C@H](NC(=O)OCC1c2ccccc2-c2ccccc21)C(=O)N[C@H](/C=C/S(=O)(=O)c1ccccc1)CC(=O)O | 1.3
CS(=O)(=O)/C=C/[C@H](CC(=O)O)NC(=O)OCC1c2ccccc2-c2ccccc21 | 1.7
O=C(O)C[C@@H](/C=C/S(=O)(=O)c1ccccc1)NC(=O)OCC1c2ccccc2-c2ccccc21 | 2.8
CC(C)[C@H](NC(=O)OCC1c2ccccc2-c2ccccc21)C(=O)N[C@H](/C=C/S(C)(=O)=O)CC(=O)O | -7
CC(C)[C@H](NC(=O)OCc1ccccc1)C(=O)N[C@H](/C=C/S(C)(=O)=O)CC(=O)O | -1
CC[C@H](C)[C@H](NC(=O)OCc1ccccc1)C(=O)N[C@H](/C=C/S(C)(=O)=O)CC(=O)O | -3.3
